From ChEMBL document CHEMBL1153746, “Mansouramycins A-D, cytotoxic isoquinolinequinones from a marine streptomycete” (J Nat Prod, 2009)

What was measured:
Assay type in all cases: functional, cell-based
[1] = Cytotoxicity against human MEXF 462NL cells after 4 days by propidium iodide assay; conditions: 96 h
Method in brief: (§1)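 Monolayer cell proliferation assay across a panel of up to 36 human tumour lines covering 14 solid tumour types. Lines came either from patient tumours grown as subcutaneous xenografts in NMRI nu/nu mice or from culture collections (ATCC, NCI, DSMZ). Potency is given as IC50.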

[2] = Cytotoxicity against human 514L cells after 4 days by propidium iodide assay; conditions: 96 h; method in brief: as §1
[3] = Cytotoxicity against human BXF T24 cells after 4 days by propidium iodide assay; conditions: T-24, 96 h; method in brief: as §1
[4] = Cytotoxicity against human NSB005 cells after 7 to 20 days by clonogenic assay
Method in brief: (§2)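 Colony formation assay on hematopoietic stem cells from cord blood, used as nonmalignant tissue. Cells were embedded and incubated in culture medium containing methyl cellulose. Potency is given as IC50.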

[5] = tested on: SF-268; assay: Cytotoxicity against human SF268 cells after 4 days by propidium iodide assay; conditions: SF-268, 96 h; method in brief: as §1
[6] = Cytotoxicity against human 1619L cells after 4 days by propidium iodide assay; conditions: 96 h, in the assay text read “MTT assay” for “propidium iodide assay”; method in brief: as §1
[7] = Cytotoxicity against human 575 cells after 7 to 20 days by clonogenic assay
Method in brief: (§3)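 Colony formation assay for clonogenicity. Cell suspensions were prepared from patient-derived human tumour xenografts, kept by serial subcutaneous passage in NMRI nu/nu mice. Cells were embedded and incubated in culture medium containing soft agar. Potency is given as IC50.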

[8] = Cytotoxicity against human 401 cells after 7 to 20 days by clonogenic assay; method in brief: as §3
[9] = Cytotoxicity against human LXFL 529L cells after 4 days by propidium iodide assay; conditions: 96 h; method in brief: as §1
[10] = Cytotoxicity against human 899 cells after 7 to 20 days by clonogenic assay; method in brief: as §3
[11] = Cytotoxicity against human 1218 cells after 7 to 20 days by clonogenic assay; method in brief: as §3
[12] = Cytotoxicity against human 498NL cells after 4 days by propidium iodide assay; conditions: 96 h; method in brief: as §1
[13] = tested on: LNCaP; assay: Cytotoxicity against human LNCAP cells after 4 days by propidium iodide assay; conditions: 96 h; method in brief: as §1
[14] = Cytotoxicity against human RXF 944L cells after 4 days by propidium iodide assay; conditions: 96 h; method in brief: as §1
[15] = Cytotoxicity against human RXF 486L cells after 4 days by propidium iodide assay; conditions: 96 h; method in brief: as §1
[16] = tested on: MCF7; assay: Cytotoxicity against human MCF7 cells after 4 days by propidium iodide assay; conditions: MCF7, 96 h; method in brief: as §1
[17] = tested on: HCT-116; assay: Cytotoxicity against human HCT116 cells after 4 days by propidium iodide assay; conditions: HCT-116, 96 h; method in brief: as §1
[18] = Cytotoxicity against human 1752L cells after 4 days by propidium iodide assay; conditions: 96 h; method in brief: as §1
[19] = Cytotoxicity against human 899L cells after 4 days by propidium iodide assay; conditions: 96 h; method in brief: as §1
[20] = Cytotoxicity against human GXF251L cells after 4 days by propidium iodide assay; conditions: GXF 251L, 96 h; method in brief: as §1
[21] = tested on: OVCAR-3; assay: Cytotoxicity against human OVCAR-3 cells after 4 days by propidium iodide assay; conditions: OVCAR-3, 96 h; method in brief: as §1
[22] = Cytotoxicity against human 393NL cells after 4 days by propidium iodide assay; conditions: 96 h; method in brief: as §1
[23] = tested on: NCI-H460; assay: Cytotoxicity against human H460 cells after 4 days by propidium iodide assay; conditions: NCI-H460, 96 h; method in brief: as §1
[24] = Cytotoxicity against human 394NL cells after 4 days by propidium iodide assay; conditions: 96 h; method in brief: as §1
[25] = Cytotoxicity against human 1322 cells after 7 to 20 days by clonogenic assay; method in brief: as §3
[26] = Cytotoxicity against human LXFA 629L cells after 7 to 20 days by clonogenic assay; method in brief: as §3
[27] = Cytotoxicity against human 536L cells after 4 days by propidium iodide assay; conditions: 96 h; method in brief: as §1
[28] = tested on: PANC-1; assay: Cytotoxicity against human PANC1 cells after 4 days by propidium iodide assay; conditions: PANC-1, 96 h; method in brief: as §1
[29] = Cytotoxicity against human 520L cells after 4 days by propidium iodide assay; conditions: 96 h, in the assay text read “MTT assay” for “propidium iodide assay”; method in brief: as §1
[30] = Cytotoxicity against human NSB008 cells after 7 to 20 days by clonogenic assay; method in brief: as §2
[31] = Cytotoxicity against human 1781L cells after 4 days by propidium iodide assay; conditions: 96 h; method in brief: as §1
[32] = tested on: DU-145; assay: Cytotoxicity against human DU145 cells after 4 days by propidium iodide assay; conditions: DU-145, 96 h; method in brief: as §1
[33] = tested on: CWR22R; assay: Cytotoxicity against human 22Rv1 cells after 4 days by propidium iodide assay; conditions: 22Rv1, 96 h; method in brief: as §1
[34] = Cytotoxicity against human 514 cells after 7 to 20 days by clonogenic assay; method in brief: as §3
[35] = Cytotoxicity against human 629L cells after 4 days by propidium iodide assay; conditions: 96 h; method in brief: as §1
[36] = Cytotoxicity against human 1657L cells after 4 days by propidium iodide assay; conditions: 96 h; method in brief: as §1
[37] = Cytotoxicity against human 526L cells after 4 days by propidium iodide assay; conditions: 96 h; method in brief: as §1
[38] = Cytotoxicity against human LXFA 526 cells after 7 to 20 days by clonogenic assay; method in brief: as §3
[39] = tested on: HT-29; assay: Cytotoxicity against human HT-29 cells after 4 days by propidium iodide assay; conditions: HT-29, 96 h; method in brief: as §1
[40] = Cytotoxicity against human MAXF 401NL cells after 4 days by propidium iodide assay; conditions: 96 h; method in brief: as §1
[41] = Cytotoxicity against human RXF631 cells after 7 to 20 days by clonogenic assay; conditions: RXF 631; method in brief: as §3
[42] = Cytotoxicity against human PC3M cells after 4 days by propidium iodide assay; conditions: PC-3M, 96 h; method in brief: as §1
[43] = Cytotoxicity against human UXF 1138L cells after 4 days by propidium iodide assay; conditions: 96 h; method in brief: as §1
[44] = Cytotoxicity against human 1121L cells after 4 days by propidium iodide assay; conditions: 96 h; method in brief: as §1
[45] = Cytotoxicity against human 276 cells after 7 to 20 days by clonogenic assay; method in brief: as §3
[46] = Cytotoxicity against human 243 cells after 7 to 20 days by clonogenic assay; method in brief: as §3
[47] = Cytotoxicity against human 289L cells after 4 days by propidium iodide assay; conditions: 96 h; method in brief: as §1
[48] = Cytotoxicity against human 276L cells after 4 days by propidium iodide assay; conditions: 96 h; method in brief: as §1
[49] = Cytotoxicity against human 1218L cells after 4 days by propidium iodide assay; conditions: 96 h; method in brief: as §1
[50] = in the assay text read “MTT assay” for “propidium iodide assay”

CNC1=CC(=O)c2cc(C)ncc2C1=O
IC50 [1]: 19 µM | IC50 [2]: 2.02 µM | IC50 [3]: 0.61 µM | IC50 [4]: 4.58 µM | IC50 [5]: 1.8 µM | IC50 [6]: 4.01 µM | IC50 [7]: 8.35 µM | IC50 [8]: 3.89 µM | IC50 [9]: 4.88 µM | IC50 [10]: 5.35 µM | IC50 [11]: 4.34 µM | IC50 [12]: 5.21 µM | IC50 [13]: 6.36 µM | IC50 [14]: 5.43 µM | IC50 [15]: 50.6 µM | IC50 [16]: 1.11 µM | IC50 [17]: 3.62 µM | IC50 [18]: 6.02 µM | IC50 [19, 50]: 6.6 µM | IC50 [20]: 3.6 µM | IC50 [21, 50]: 7.64 µM | IC50 [22]: 4.16 µM | IC50 [23]: 3.92 µM | IC50 [24]: 5.72 µM | IC50 [25]: 8.35 µM | IC50 [26]: 1.63 µM | IC50 [27]: 0.38 µM | IC50 [28]: 3.83 µM | IC50 [29]: 0.24 µM | IC50 [30]: 4.53 µM | IC50 [31]: 9.89 µM | IC50 [32]: 0.34 µM | IC50 [33]: 4.69 µM | IC50 [34]: 0.05 µM | IC50 [35]: 1.18 µM | IC50 [36, 50]: 4.93 µM | IC50 [37]: 10.6 µM | IC50 [38]: 4.31 µM | IC50 [39]: 1.98 µM | IC50 [40]: 17.3 µM | IC50 [41]: 7.81 µM | IC50 [42]: 6.04 µM | IC50 [43, 50]: 2.23 µM | IC50 [44]: 6.56 µM | IC50 [45]: 0.33 µM | IC50 [46]: 10.3 µM | IC50 [47]: 3.04 µM | IC50 [48]: 0.35 µM | IC50 [49]: 10.3 µM

CNC1=C(Cl)C(=O)c2cc(C)ncc2C1=O
IC50 [1]: 5.64 µM | IC50 [9]: 1.54 µM | IC50 [12]: 1.34 µM | IC50 [15]: 17.9 µM | IC50 [18]: 5.19 µM | IC50 [19]: 13.9 µM | IC50 [20]: 1.75 µM | IC50 [21]: 2 µM | IC50 [22]: 1.57 µM | IC50 [33]: 5.67 µM | IC50 [35]: 1.23 µM | IC50 [36]: 1.81 µM | IC50 [40]: 3.55 µM | IC50 [42]: 3.23 µM | IC50 [43]: 1.68 µM | IC50 [47]: 5.96 µM | IC50 [48]: 0.36 µM | IC50 [49]: 1.38 µM
